Reference: PMC9292889 (Clinical Pharmacology in Drug Development, 2020)
“Also recorded” adds a separate entry of the source. Marks after values point to notes of the source that are not given here.

How the values were obtained:
[1] = Single-dose plasma pharmacokinetics; type: in vivo, human; settings: for Ratio of dose‐normalized geometric means AUC0‐∞ (90%CI) / Ratio of dose‐normalized geometric means Cmax (90%CI) / half-life: day 1; for half-life / Cmax / Tmax: human, plasma; for half-life: oral, across the 2‐ to 10‐mg dose range; for Cmax / Tmax: po; for Tmax: day 1, median (range); for CL/F: day 1, arithmetic mean (SD)
Outline: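 Fasted healthy Chinese adults took a single oral dose of test compound (2, 4 or 10 mg) with 200 mL water on day 1. Plasma was sampled at 0.5–48 h by LC-MS/MS (K2EDTA plasma, liquid-liquid extraction, validated 0.200–200.00 ng/mL). Noncompartmental Cmax, tmax, AUC0‑∞ and CL/F were derived. A power model gave ratios of dose-normalized geometric means against 2 mg, with 90% CI.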

[2] = Multiple-dose plasma pharmacokinetics; type: in vivo, human; settings: for CL/F / RA (accumulation ratio): day 10, arithmetic mean (SD), N = 8; for Ratio of dose‐normalized geometric means AUCτ,ss (90%CI) / Ratio of dose‐normalized geometric means Cmax,ss (90%CI): multiple dose, day 10
Outline: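 Oral test compound (2, 4, 10 mg) was given once daily on days 4–10 after an overnight fast of at least 10 h. Plasma was sampled predose on days 4–10 to judge steady state, and at 0.5–48 h after the day-10 dose. LC-MS/MS after liquid-liquid extraction from K2EDTA plasma, validated 0.200–200.00 ng/mL. Noncompartmental AUCτ,ss, Cmax,ss, tmax, t½, CL/F and accumulation ratio were derived.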

Safety and tolerability = type: in vivo, human; settings: for Number of subjects (%) with ≥1 AE, all causalities: single and multiple doses
Outline: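 Fasted healthy Chinese adults received oral test compound (2, 4, 10 mg) or placebo, single dose on day 1 then once daily on days 4–10, blinded and randomized. TEAEs were defined as onset or worsening after dosing and coded by MedDRA term. They were tabulated by treatment, relationship to drug, day of onset and severity. Single 12-lead ECGs, supine/standing blood pressure and pulse rate, and laboratory tests were also recorded.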

[3] = Clinical laboratory tests; type: in vivo, human; settings: for maximum mean decrease in ANC: day 10, 8 hours after dosing; for maximum mean decrease from baseline in ANC: day 1, 8 hours after dosing
Outline: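 Randomized, subject- and investigator-blinded study in healthy Chinese adults (screening ANC ≥2000 cells/μL). Oral dose of 2, 4 or 10 mg test compound or placebo, given after an overnight fast of at least 10 h with 200 mL water, meals 3 h later. Single dose on day 1, then once daily on days 4–10. Clinical laboratory tests were run throughout, and ANC/ALC change was taken from baseline.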

[4] = cited from earlier work
cytochrome P450 3A4 = settings: oxidative metabolism mediated by cytochrome P450 3A4; cited from earlier work
[5] = test system: organic anion transporter 3; settings: in vitro; cited from earlier work
[6] = test system: multidrug and toxin extrusion protein 2‐K; settings: in vitro; cited from earlier work
P‐glycoprotein = settings: in vitro; cited from earlier work
[7] = test system: breast cancer resistance protein; settings: in vitro; cited from earlier work
[8] = patients weighing <40 kg; cited from earlier work

CCS(=O)(=O)N1CC(CC#N)(n2cc(-c3ncnc4[nH]ccc34)cn2)C1 [Baricitinib]
Ratio of dose‐normalized geometric means AUC0‐∞ (90%CI) ([1]; 4 mg vs 2 mg, single dose): 1.05 (1.00‐1.11) | Ratio of dose‐normalized geometric means Cmax (90%CI) ([1]; 4 mg vs 2 mg, single dose): 1.09 (0.97‐1.22) | Ratio of dose‐normalized geometric means AUC0‐∞ (90%CI) ([1]; 10 mg vs 2 mg, single dose): 1.13 (1.01‐1.26) | Ratio of dose‐normalized geometric means Cmax (90%CI) ([1]; 10 mg vs 2 mg, single dose): 1.22 (0.94‐1.58) | half-life ([1]; mean t1/2, single dose): 5.9 to 7.4 h | half-life ([1]; t1/2, individual values, single dose): 4.5 to 11.8 h | Cmax ([1]; 2 mg): 24.6 ng/mL | Tmax ([1]; 2 mg, single oral 2 mg, N = 8): 1 h | Cmax ([1]; 4 mg): 51.3 ng/mL | Tmax ([1]; 4 mg, single oral 4 mg, N = 9): 1 h | Cmax ([1]; 10 mg): 152 ng/mL | Tmax ([1]; 10 mg, single oral 10 mg, N = 8): 0.75 h | CL/F ([1]; single oral 2 mg, N = 8): 14.5 (1.76) L/h | CL/F ([1]; single oral 4 mg, N = 8): 15.0 (2.48) ^a L/h | CL/F ([1]; single oral 10 mg, N = 8): 12.9 (1.24) L/h | CL/F ([2]; 2 mg once daily): 13.9 (1.66) L/h | RA (accumulation ratio) ([2]; 2 mg once daily): 1.11 (0.11) | CL/F ([2]; 4 mg once daily): 15.3 (2.64) L/h | RA (accumulation ratio) ([2]; 4 mg once daily): 1.06 (0.20) | Ratio of dose‐normalized geometric means AUCτ,ss (90%CI) ([2]; 4 mg vs 2 mg): 1.03 (0.97‐1.09) | Ratio of dose‐normalized geometric means Cmax,ss (90%CI) ([2]; 4 mg vs 2 mg): 0.99 (0.91‐1.08) | CL/F ([2]; 10 mg once daily): 13.1 (1.95) L/h | RA (accumulation ratio) ([2]; 10 mg once daily): 1.05 (0.07) | Ratio of dose‐normalized geometric means AUCτ,ss (90%CI) ([2]; 10 mg vs 2 mg): 1.07 (0.94‐1.23) | Ratio of dose‐normalized geometric means Cmax,ss (90%CI) ([2]; 10 mg vs 2 mg): 0.99 (0.81‐1.20) | AUC ([2]; human, plasma, oral, 2 mg): 146 ng·h/mL | Cmax ([2]; human, plasma, oral, 2 mg): 28.6 ng/mL | Tmax ([2]; human, plasma, oral, 2 mg): 0.5 h | half-life ([2]; human, plasma, oral, 2 mg): 5.68 h | AUC ([2]; human, plasma, oral, 4 mg): 268 ng·h/mL | Cmax ([2]; human, plasma, oral, 4 mg): 49.6 ng/mL | half-life ([2]; human, plasma, oral, 4 mg): 7.55 h | AUC ([2]; human, plasma, oral, 10 mg): 778 ng·h/mL | Cmax ([2]; human, plasma, oral, 10 mg): 138 ng/mL | half-life ([2]; human, plasma, oral, 10 mg): 7.39 h | Attainment of steady‐state plasma concentrations ([2]; once‐daily dosing days 4 through 10, predose samples): after the second day of once‐daily dosing; also recorded: after the second once‐daily dose | ALT increased, drug related (number of TEAEs [number of subjects with TEAEs]) (Safety and tolerability; 2 mg (N = 8)): 0 | ANC decreased, drug related (number of TEAEs [number of subjects with TEAEs]) (Safety and tolerability; 2 mg (N = 8)): 0 | AST increased, drug related (number of TEAEs [number of subjects with TEAEs]) (Safety and tolerability; 2 mg (N = 8)): 0 | Bilirubin increased, drug related (number of TEAEs [number of subjects with TEAEs]) (Safety and tolerability; 2 mg (N = 8)): 0 | ECG abnormal, drug related (number of TEAEs [number of subjects with TEAEs]) (Safety and tolerability; 2 mg (N = 8)): 0 | Hypotension, drug related (number of TEAEs [number of subjects with TEAEs]) (Safety and tolerability; 2 mg (N = 8)): 0 | Orthostatic hypotension, drug related (number of TEAEs [number of subjects with TEAEs]) (Safety and tolerability; 2 mg (N = 8)): 0 | Overall drug related TEAEs (number of TEAEs [number of subjects with TEAEs]) (Safety and tolerability; 2 mg (N = 8)): 0 (0) | Total number of TEAEs (all severities were “mild”), n, all causalities (Safety and tolerability; 2 mg (N = 8)): 2 | Number of subjects (%) with ≥1 AE, all causalities (Safety and tolerability; 2 mg (N = 8)): 1 (12.5) | ALT increased, drug related (number of TEAEs [number of subjects with TEAEs]) (Safety and tolerability; 4 mg (N = 9)): 1 (1) | ANC decreased, drug related (number of TEAEs [number of subjects with TEAEs]) (Safety and tolerability; 4 mg (N = 9)): 1 (1) | AST increased, drug related (number of TEAEs [number of subjects with TEAEs]) (Safety and tolerability; 4 mg (N = 9)): 1 (1) | Bilirubin increased, drug related (number of TEAEs [number of subjects with TEAEs]) (Safety and tolerability; 4 mg (N = 9)): 0 | ECG abnormal, drug related (number of TEAEs [number of subjects with TEAEs]) (Safety and tolerability; 4 mg (N = 9)): 0 | Hypotension, drug related (number of TEAEs [number of subjects with TEAEs]) (Safety and tolerability; 4 mg (N = 9)): 0 | Orthostatic hypotension, drug related (number of TEAEs [number of subjects with TEAEs]) (Safety and tolerability; 4 mg (N = 9)): 0 | Overall drug related TEAEs (number of TEAEs [number of subjects with TEAEs]) (Safety and tolerability; 4 mg (N = 9)): 3 (2) | Total number of TEAEs (all severities were “mild”), n, all causalities (Safety and tolerability; 4 mg (N = 9)): 3 | Number of subjects (%) with ≥1 AE, all causalities (Safety and tolerability; 4 mg (N = 9)): 2 (22.2) | ALT increased, drug related (number of TEAEs [number of subjects with TEAEs]) (Safety and tolerability; 10 mg (N = 8)): 2 (2) | ANC decreased, drug related (number of TEAEs [number of subjects with TEAEs]) (Safety and tolerability; 10 mg (N = 8)): 0 | AST increased, drug related (number of TEAEs [number of subjects with TEAEs]) (Safety and tolerability; 10 mg (N = 8)): 1 (1) | Bilirubin increased, drug related (number of TEAEs [number of subjects with TEAEs]) (Safety and tolerability; 10 mg (N = 8)): 1 (1) | ECG abnormal, drug related (number of TEAEs [number of subjects with TEAEs]) (Safety and tolerability; 10 mg (N = 8)): 0 | Hypotension, drug related (number of TEAEs [number of subjects with TEAEs]) (Safety and tolerability; 10 mg (N = 8)): 0 | Orthostatic hypotension, drug related (number of TEAEs [number of subjects with TEAEs]) (Safety and tolerability; 10 mg (N = 8)): 1 (1) | Overall drug related TEAEs (number of TEAEs [number of subjects with TEAEs]) (Safety and tolerability; 10 mg (N = 8)): 5 (4) | Total number of TEAEs (all severities were “mild”), n, all causalities (Safety and tolerability; 10 mg (N = 8)): 6 | Number of subjects (%) with ≥1 AE, all causalities (Safety and tolerability; 10 mg (N = 8)): 4 (50.0) | Severity of TEAEs (Safety and tolerability; all TEAEs reported during the study): mild | Serious adverse events (SAEs) (Safety and tolerability; during the study): no SAEs reported | 12‐lead ECG changes (Safety and tolerability; following administration of baricitinib 2 to 10 mg): no clinically significant dose‐dependent ECG changes | Tolerability (Safety and tolerability; single and multiple oral once‐daily doses up to 10 mg): generally well tolerated | time for ANC and ALC values to return to baseline postdose ([3]; days 1 and 10): ≤ 24 h | maximum mean decrease in ANC ([3]; multiple dose 2 mg): 0.096 GI/L | maximum mean decrease in ANC ([3]; multiple dose 4 mg): 0.706 GI/L | maximum mean decrease in ANC ([3]; multiple dose 10 mg): 1.443 GI/L | time of increase in ALC after dosing ([3]; single and multiple doses): 16 h | time of maximum decrease in ANC after dosing ([3]; single and multiple doses): 8 h | maximum mean decrease from baseline in ANC ([3]; single dose 2 mg): 0.616 GI/L | maximum mean decrease from baseline in ANC ([3]; single dose 4 mg): 0.808 GI/L | maximum mean decrease from baseline in ANC ([3]; single dose 10 mg): 1.706 GI/L | excreted in the urine in an unchanged form [4]: ~75% | mean renal clearance [4]: ~12 L/h^2 | oral‐dose clearance [4]: 17 L/h | mean terminal‐phase t1/2 ([4]; healthy White subjects, noncompartmental PK method): approximately 8 hours | geometric mean terminal‐phase disposition half‐life (t1/2) ([4]; healthy White volunteers): about 8 hours | dose identified as undergoing biotransformation (cytochrome P450 3A4): < 10% | transporter substrate [5]: substrate | transporter substrate [6]: substrate | transporter substrate (P‐glycoprotein): substrate | transporter substrate [7]: substrate | t1/2 compared with adult populations [8]: substantially shorter
